Results as given in ChEMBL document CHEMBL1177718, “Phosphoramidate ProTides of 2'-C-methylguanosine as highly potent inhibitors of hepatitis C virus. Study of their in vitro and in vivo properties” (J Med Chem, 2010).

What was measured:
Plasma = experiment: Dose normalized AUC in ICR mouse plasma at 50 mg/kg, po by LC-MS/MS analysis; format: ADME, organism-based; parameters: dose 50 mg/kg, route oral; details: in vivo
Liver [1] = experiment: AUC (0 to 6 hrs) in ICR mouse liver at 50 mg/kg, po by LC-MS/MS analysis; format: ADME, organism-based; parameters: time < 6 hr, dose 50 mg/kg, route oral; details: in vivo
[2] = Cmax in ICR mouse plasma at 50 mg/kg, po by LC-MS/MS analysis; format: ADME, organism-based; parameters: dose 50 mg/kg, route oral
Liver [3] = experiment: Dose normalized AUC in ICR mouse liver at 50 mg/kg, po by LC-MS/MS analysis; format: ADME, organism-based; parameters: dose 50 mg/kg, route oral; details: in vivo
Hepatitis C virus = experiment: Antiviral activity against HCV1b infected in human HuH7 cells assessed as inhibition of viral replication after 48 hrs by luciferase reporter gene assay; format: functional, organism-based, Hepacivirus hominis; details: genotype 1b, Huh-7, 48 h
Summary of the method: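 Huh7 cells carrying genotype 1b bicistronic subgenomic replicon, seeded 2 × 10⁴/well without G-418; compounds added 18-24 h later, 48 h exposure; 3× or 4× serial dilutions over 0.0001-10 μM in triplicate/quadruplicate; Renilla luciferase read-out versus untreated cells; EC₅₀ by four-parameter sigmoidal nonlinear regression; at least three independent assays.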

Homo sapiens = species: Homo sapiens; experiment: Metabolic stability in human plasma assessed as compound remaining at 1 ug/ml after 30 mins
[4] = Metabolic stability in dog plasma assessed as compound remaining at 1 ug/ml after 30 mins; format: ADME, cell-free, Canis lupus familiaris; details: read-out: Stability
Summary of the method: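 Duplicate incubations; compound at final 1 μg/mL in plasma preincubated and kept at […]; samples taken at 30 or 240 min, quenched with ice-cold acetonitrile, centrifuged, supernatant diluted with water; parent quantified by LC-MS/MS (Polar-RP column, formic acid water/acetonitrile gradient, positive ion mode); % remaining reported.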

[5] = Metabolic stability in mouse plasma assessed as compound remaining at 1 ug/ml after 30 mins; format: ADME, cell-free; details: read-out: Stability
[6] = Metabolic stability in human liver S9 fraction assessed as compound remaining at 10 uM after 60 mins by HPLC analysis in presence of NADP; format: ADME, subcellular; details: read-out: Stability
Summary of the method: (§1)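 Liver or intestinal S9 at final 1 mg/mL in 50 mM potassium phosphate, with or without NADPH-regenerating system (1.3 mM NADP, 3.3 mM glucose-6-phosphate, 0.4 U/mL G6PDH, 3.3 mM MgCl₂); 10 min preincubation at 37 °C; compound at final 10 μM; samples at start and 60 min quenched in cold acetonitrile, centrifuged, HPLC; % parent remaining.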

[7] = Metabolic stability in human intestine S9 fraction assessed as compound remaining at 10 uM after 60 mins by HPLC analysis in absence of NADP; format: ADME, tissue-based; details: read-out: Stability; summary of the method: as §1
[8] = Metabolic stability in dog liver S9 fraction assessed as compound remaining at 10 uM after 60 mins by HPLC analysis in presence of NADP; format: ADME, subcellular, Canis lupus familiaris; details: read-out: Stability; summary of the method: as §1
[9] = Metabolic stability in human intestine S9 fraction assessed as compound remaining at 10 uM after 60 mins by HPLC analysis in presence of NADP; format: ADME, tissue-based; details: read-out: Stability; summary of the method: as §1
[10] = Metabolic stability in dog liver S9 fraction assessed as compound remaining at 10 uM after 60 mins by HPLC analysis in absence of NADP; format: ADME, subcellular, Canis lupus familiaris; details: read-out: Stability; summary of the method: as §1
[11] = Cytotoxicity against human HuH7 cells after 72 hrs by celltiter-glo assay; format: cell-based, Huh-7
Summary of the method: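 Replicon 1b Huh7 cells seeded 2 × 10⁴/well; after 24 h, 11 serial 2× dilutions from 100 μM (three repeats each) with no-compound control; 72 h at 37 °C, CO₂, log-phase growth; viability by CellTiter-Glo luminescence; CC₅₀ = concentration giving 50% signal.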

[12] = Metabolic stability in dog intestine S9 fraction assessed as compound remaining at 10 uM after 60 mins by HPLC analysis in presence of NADP; format: ADME, tissue-based, Canis lupus familiaris; details: read-out: Stability; summary of the method: as §1
[13] = Metabolic stability in human liver S9 fraction assessed as compound remaining at 10 uM after 60 mins by HPLC analysis in absence of NADP; format: ADME, subcellular; details: read-out: Stability; summary of the method: as §1
[14] = Metabolic stability in dog intestine S9 fraction assessed as compound remaining at 10 uM after 60 mins by HPLC analysis in absence of NADP; format: ADME, tissue-based, Canis lupus familiaris; details: read-out: Stability; summary of the method: as §1
Liver [15] = experiment: AUC (0 to 24 hrs) in ICR mouse liver at 50 mg/kg, po by LC-MS/MS analysis; format: ADME, organism-based; parameters: time < 24 hr, dose 50 mg/kg, route oral; details: in vivo
[16] = Metabolic stability in cynomolgus monkey intestine S9 fraction assessed as compound remaining at 10 uM after 60 mins by HPLC analysis in presence of NADP; format: ADME, tissue-based, Macaca fascicularis; details: read-out: Stability; summary of the method: as §1
[17] = Metabolic stability in rat intestine S9 fraction assessed as compound remaining at 10 uM after 60 mins by HPLC analysis in presence of NADP; format: ADME, tissue-based; details: read-out: Stability
Summary of the method: (§2)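 Rat liver or intestinal S9 at 1 mg/mL final in 50 mM potassium phosphate, with or without NADPH-regenerating system (final 1.3 mM NADP, 3.3 mM glucose-6-phosphate, 0.4 U/mL G6P dehydrogenase, 3.3 mM MgCl2). Preincubated 10 min at 37 °C with shaking, started with compound at 10 μM final. Samples taken at 0 and 60 min, quenched in cold acetonitrile, centrifuged, and parent disappearance measured by HPLC.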

[18] = Metabolic stability in cynomolgus monkey liver S9 fraction assessed as compound remaining at 10 uM after 60 mins by HPLC analysis in absence of NADP; format: ADME, subcellular, Macaca fascicularis; details: read-out: Stability; summary of the method: as §1
[19] = Metabolic stability in cynomolgus monkey liver S9 fraction assessed as compound remaining at 10 uM after 60 mins by HPLC analysis in presence of NADP; format: ADME, subcellular, Macaca fascicularis; details: read-out: Stability; summary of the method: as §1
[20] = Metabolic stability in cynomolgus monkey intestine S9 fraction assessed as compound remaining at 10 uM after 60 mins by HPLC analysis in absence of NADP; format: ADME, tissue-based, Macaca fascicularis; details: read-out: Stability; summary of the method: as §1
[21] = Metabolic stability in rat intestine S9 fraction assessed as compound remaining at 10 uM after 60 mins by HPLC analysis in absence of NADP; format: ADME, tissue-based; details: read-out: Stability; summary of the method: as §2
[22] = Metabolic stability in rat liver S9 fraction assessed as compound remaining at 10 uM after 60 mins by HPLC analysis in presence of NADP; format: ADME, subcellular; details: read-out: Stability; summary of the method: as §2
[23] = Metabolic stability in rat liver S9 fraction assessed as compound remaining at 10 uM after 60 mins by HPLC analysis in absence of NADP; format: ADME, subcellular; details: read-out: Stability; summary of the method: as §2
[24] = Metabolic stability in mouse plasma assessed as compound remaining at 1 ug/ml after 4 hrs; format: ADME, cell-free; details: read-out: Stability

## CC(C)[C@H](NP(=O)(OC[C@H]1O[C@@H](n2cnc3c(=O)[nH]c(N)nc32)[C@](C)(O)[C@@H]1O)Oc1cccc2ccccc12)C(=O)OCc1ccc(Cl)cc1 (some centres not stated)
Plasma
  AUC: 88 ng·h/mL
Liver [1]
  AUC: 920 ng·h/g
[2]
  Cmax: 339 ng/mL
Liver [3]
  AUC: 18 ng·h/g
Hepatitis C virus
  EC50: 620 nM
Homo sapiens
  remaining at 0.5 h, 1 ug/ml: 95%
[4]
  remaining at 0.5 h, 1 ug/ml: 89%
[5]
  remaining at 0.5 h, 1 ug/ml: 94%

## C[C@H](NP(=O)(OC[C@H]1O[C@@H](n2cnc3c(=O)[nH]c(N)nc32)[C@](C)(O)[C@@H]1O)Oc1ccc2ccccc2c1)C(=O)OCc1ccccc1 (some centres not stated)
[6]
  remaining at 1 h, 10 µM: 14%
[7]
  remaining at 1 h, 10 µM: 23%
[8]
  remaining at 1 h, 10 µM: 33%
[9]
  remaining at 1 h, 10 µM: 24%
Hepatitis C virus
  EC50: 170 nM
[10]
  remaining at 1 h, 10 µM: 28%
[11]
  CC50 at 72 h: > 50000 nM
[12]
  remaining at 1 h, 10 µM: 23%
[5]
  remaining at 0.5 h, 1 ug/ml: 0.7%
[13]
  remaining at 1 h, 10 µM: 29%
[14]
  remaining at 1 h, 10 µM: 27%

## CC(C)[C@H](NP(=O)(OC[C@H]1O[C@@H](n2cnc3c(=O)[nH]c(N)nc32)[C@](C)(O)[C@@H]1O)Oc1cccc2ccccc12)C(=O)OC1CCCCC1 (some centres not stated)
Plasma
  AUC: 33 ng·h/mL
Liver [1]
  AUC: 815 ng·h/g
[2]
  Cmax: 185 ng/mL
Liver [3]
  AUC: 77 ng·h/g
Hepatitis C virus
  EC50: 1000 nM
Homo sapiens
  remaining at 0.5 h, 1 ug/ml: 97%
Liver [15]
  AUC: 3860 ng·h/g
[4]
  remaining at 0.5 h, 1 ug/ml: 95%
[11]
  CC50 at 72 h: > 100000 nM
[5]
  remaining at 0.5 h, 1 ug/ml: 95%

## CC(C)OC(=O)[C@H](C)NP(=O)(OC[C@H]1O[C@@H](n2cnc3c(=O)[nH]c(N)nc32)[C@](C)(O)[C@@H]1O)Oc1cccc2ccccc12 (some centres not stated)
[6]
  remaining at 1 h, 10 µM: 27%
[7]
  remaining at 1 h, 10 µM: 85%
[8]
  remaining at 1 h, 10 µM: 81%
[16]
  remaining at 1 h, 10 µM: 48%
[17]
  remaining at 1 h, 10 µM: 77%
[18]
  remaining at 1 h, 10 µM: 86%
[19]
  remaining at 1 h, 10 µM: 0%
[9]
  remaining at 1 h, 10 µM: 65%
Hepatitis C virus
  EC50: 170 nM
[10]
  remaining at 1 h, 10 µM: 91%
[20]
  remaining at 1 h, 10 µM: 87%
[21]
  remaining at 1 h, 10 µM: 76%
[11]
  CC50 at 72 h: > 100000 nM
[12]
  remaining at 1 h, 10 µM: 66%
[5]
  remaining at 0.5 h, 1 ug/ml: 14%
[13]
  remaining at 1 h, 10 µM: 41%
[22]
  remaining at 1 h, 10 µM: 25%
[23]
  remaining at 1 h, 10 µM: 28%
[14]
  remaining at 1 h, 10 µM: 68%

## CC(C)[C@H](NP(=O)(OC[C@H]1O[C@@H](n2cnc3c(=O)[nH]c(N)nc32)[C@](C)(O)[C@@H]1O)Oc1cccc2ccccc12)C(=O)OCc1ccccc1Cl (some centres not stated)
Plasma
  AUC: 49 ng·h/mL
Liver [1]
  AUC: 880 ng·h/g
[2]
  Cmax: 518 ng/mL
Liver [3]
  AUC: 18 ng·h/g
Hepatitis C virus
  EC50: 430 nM
Homo sapiens
  remaining at 0.5 h, 1 ug/ml: 77%
[4]
  remaining at 0.5 h, 1 ug/ml: 100%
[11]
  CC50 at 72 h: > 100000 nM
[5]
  remaining at 0.5 h, 1 ug/ml: 69%

## CC[C@H](C)[C@H](NP(=O)(OC[C@H]1O[C@@H](n2cnc3c(=O)[nH]c(N)nc32)[C@](C)(O)[C@@H]1O)Oc1cccc2ccccc12)C(=O)OCc1ccccc1 (some centres not stated)
[6]
  remaining at 1 h, 10 µM: 29%
[7]
  remaining at 1 h, 10 µM: 74%
[8]
  remaining at 1 h, 10 µM: 64%
[16]
  remaining at 1 h, 10 µM: 29%
[17]
  remaining at 1 h, 10 µM: 71%
[18]
  remaining at 1 h, 10 µM: 89%
[19]
  remaining at 1 h, 10 µM: 0%
[9]
  remaining at 1 h, 10 µM: 52%
[24]
  remaining at 4 h, 1 ug/ml: 95%
Hepatitis C virus
  EC50: 900 nM
[10]
  remaining at 1 h, 10 µM: 84%
[20]
  remaining at 1 h, 10 µM: 95%
[21]
  remaining at 1 h, 10 µM: 70%
[11]
  CC50 at 72 h: > 50000 nM
[12]
  remaining at 1 h, 10 µM: 87%
[5]
  remaining at 0.5 h, 1 ug/ml: 100%
[13]
  remaining at 1 h, 10 µM: 83%
[22]
  remaining at 1 h, 10 µM: 37%
[23]
  remaining at 1 h, 10 µM: 78%
[14]
  remaining at 1 h, 10 µM: 96%
